Positions of bridges follow the written chain, without caps; N, C: chain ends. Residues, ends and D or L forms follow the SMILES beside them.
Columns and labels:
[1] = system: TRPV1; conditions: cited from earlier work
[2] = molecular target: T1, TRPV1 channels expressed in HEK293T cells (murine TRPV1, E571A, C-terminal eYFP) (Mus musculus, UniProt Q704Y3, E571A); assay: Single-channel recording of TRPV1; format: cell-based; conditions: outside-out; 300 μM RhTx2, on first perfusion
[3] = system: TRPV3; assay: Whole-cell patch-clamp of TRPV3; format: cell-based; conditions: n = 4
In short: (§1)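 Channels transiently expressed in HEK293T cells (DMEM, 10% FBS, 37 °C, 5% CO2; Lipofectamine 3000) and recorded 24–48 h after transfection. Whole-cell, ~4 MΩ pipettes, 60% series-resistance compensation. Bath and pipette: 130 mM NaCl, 10 mM glucose, 0.2 mM EDTA, 3 mM HEPES pH 7.2. Sampled 10 kHz, filtered 2.9 kHz, 22 °C, rapid gravity perfusion. Mean ± SEM.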

[4] = system: TRPV2; assay: Whole-cell patch-clamp of TRPV2; format: cell-based; conditions: n = 4
In short: as §1

[5] = molecular target: T1, TRPV1 channels expressed in HEK293T cells (murine TRPV1, E571A, C-terminal eYFP); assay: Patch-clamp activation of TRPV1, extracellular perfusion; format: cell-based
[6] = molecular target: T1, TRPV1 channels expressed in HEK293T cells (murine TRPV1, E571A, C-terminal eYFP); assay: TRPV1 desensitization on prolonged application and recovery; format: cell-based; conditions: RhTx2 300 μM vs RhTx 10 μM
[7] = system: TRPV1; conditions: animal studies, ref Kaszas et al., 2012, Lebovitz et al.; cited from earlier work
[8] = molecular target: T1, TRPV1 channels expressed in HEK293T cells (murine TRPV1, E571A, C-terminal eYFP); assay: Inside-out patch-clamp of TRPV1, intracellular perfusion; format: cell-based

T1 sequence (Q704Y3 whole entry E571A, the tested form may be a part): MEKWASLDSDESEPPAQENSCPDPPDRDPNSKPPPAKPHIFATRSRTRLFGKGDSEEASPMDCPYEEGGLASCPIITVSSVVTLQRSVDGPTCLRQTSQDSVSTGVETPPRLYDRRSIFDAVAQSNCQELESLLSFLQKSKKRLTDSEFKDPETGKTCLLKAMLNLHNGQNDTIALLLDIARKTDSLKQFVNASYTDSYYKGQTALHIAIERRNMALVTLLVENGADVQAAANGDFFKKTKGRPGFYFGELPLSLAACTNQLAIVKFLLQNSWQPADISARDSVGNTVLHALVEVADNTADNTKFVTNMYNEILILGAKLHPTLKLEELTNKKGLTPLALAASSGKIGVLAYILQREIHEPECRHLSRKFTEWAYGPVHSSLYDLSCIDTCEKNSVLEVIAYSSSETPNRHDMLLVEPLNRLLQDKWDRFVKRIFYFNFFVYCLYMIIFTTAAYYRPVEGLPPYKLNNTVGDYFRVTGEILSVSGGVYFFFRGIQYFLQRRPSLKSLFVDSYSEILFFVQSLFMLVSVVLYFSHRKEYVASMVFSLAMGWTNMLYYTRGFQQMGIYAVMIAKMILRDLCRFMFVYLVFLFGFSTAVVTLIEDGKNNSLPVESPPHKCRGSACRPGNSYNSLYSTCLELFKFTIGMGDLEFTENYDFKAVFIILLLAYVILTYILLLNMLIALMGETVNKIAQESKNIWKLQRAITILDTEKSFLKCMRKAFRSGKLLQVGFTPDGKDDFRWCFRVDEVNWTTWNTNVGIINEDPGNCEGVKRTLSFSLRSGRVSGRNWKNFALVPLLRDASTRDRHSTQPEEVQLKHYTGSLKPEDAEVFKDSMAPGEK

CC[C@H](C)[C@H](NC(=O)[C@@H]1CSSC[C@@H]2NC(=O)[C@H]([C@@H](C)O)NC(=O)[C@H](C(C)C)NC(=O)CNC(=O)[C@H](CC(N)=O)NC(=O)[C@@H](NC(=O)[C@@H]3CCCN3C(=O)[C@H](CC(N)=O)NC(=O)[C@H](CC(N)=O)NC(=O)[C@@H](N)CC(C)C)CSSC[C@H](NC(=O)[C@H](CCCNC(=N)N)NC(=O)[C@H](Cc3ccc(O)cc3)NC(=O)CNC(=O)[C@H](CO)NC(=O)[C@@H]3CCCN3C2=O)C(=O)N[C@@H](CO)C(=O)N[C@@H]([C@@H](C)CC)C(=O)N[C@@H](C(C)C)C(=O)N[C@@H](CC(=O)O)C(=O)N[C@@H](CCCCN)C(=O)N[C@@H](CCC(N)=O)C(=O)N1)C(=O)N[C@@H](CCCCN)C(=O)N[C@@H](CCCCN)C(=O)N[C@@H](CCC(=O)O)C(=O)O [RhTx] (H-LNNPCNGVTCPSGYRCSIVDKQCIKKE-OH; disulfide 5-16, 10-23; N-terminus and C-terminus assumed)
mechanism of TRPV1 desensitization, literature (in words) ([1]; ref Yang et al., 2015, Luo et al., 2019): mechanistically similar to the heat desensitization | TRPV1 activation, literature (in words) ([1]; ref Yang et al., 2015): strongly activates TRPV1 | binding site on TRPV1, literature (in words) ([1]; ref Yang et al., 2015): binds to the outer pore region above the pore helix

CC[C@H](C)[C@H](NC(=O)[C@@H]1CSSC[C@@H]2NC(=O)[C@H]([C@@H](C)O)NC(=O)[C@H](C(C)C)NC(=O)CNC(=O)[C@H](CC(N)=O)NC(=O)[C@@H](NC(=O)[C@@H]3CCCN3C(=O)[C@H](CC(N)=O)NC(=O)[C@H](CC(N)=O)NC(=O)[C@H](CC(C)C)NC(=O)[C@H](Cc3ccc(O)cc3)NC(=O)[C@H](CCCCN)NC(=O)[C@H](CO)NC(=O)[C@@H](N)CC(N)=O)CSSC[C@H](NC(=O)[C@H](CCCNC(=N)N)NC(=O)[C@H](Cc3ccc(O)cc3)NC(=O)CNC(=O)[C@H](CO)NC(=O)[C@@H]3CCCN3C2=O)C(=O)N[C@@H](CO)C(=O)N[C@@H]([C@@H](C)CC)C(=O)N[C@@H](C(C)C)C(=O)N[C@@H](CC(=O)O)C(=O)N[C@@H](CCCCN)C(=O)N[C@@H](CCC(N)=O)C(=O)N1)C(=O)N[C@@H](CCCCN)C(=O)N[C@@H](CCCCN)C(=O)N[C@@H](CCC(=O)O)C(=O)O [RhTx2] (H-NSKYLNNPCNGVTCPSGYRCSIVDKQCIKKE-OH; disulfide 9-20, 14-27; N-terminus and C-terminus assumed)
initial single-channel opening (in words) [2]: strong channel opening | current activation in TRPV3 compared with TRPV1 (in words) [3]: much smaller | current activation in TRPV2 compared with TRPV1 (in words) [4]: much smaller | change in EC50, RhTx2 vs RhTx (fold) ([5]; EC50 of RhTx2 relative to RhTx, apparent binding affinity much lower): ~100 fold | selectivity (in words) ([5]; TRPV1 vs TRPV2 and TRPV3, whole-cell, n = 4 per channel): selective for TRPV1 channel | TRPV1 activation (in words) ([5]; perfused from extracellular side, whole-cell recording, HEK293T): robustly activated TRPV1 | steady state open probability in the desensitized state (in words) [6]: significantly lower than that of RhTx

CCOC(=O)C1=C(c2ccccc2)NC(C)=C(C(=O)SCCOC)C1CC (stereo not drawn) [MRS1477]
TRPV1 allosteric modulation, literature (in words) ([1]; ref Kaszas et al., 2012, Lebovitz et al.): positively and allosterically modulate the ligand activation of TRPV1 | analgesic effect and side effects, literature (in words) [7]: analgesic effects without side effects such as hyperthermia

COc1cc(CNC(=O)CCCC/C=C/C(C)C)ccc1O [capsaicin]
TRPV1 activation by intracellular application (in words) [8]: robustly activated

Oc1cc2c(cc1O)CN(C(=S)NCCc1ccc(Cl)cc1)CCC2 [capsazepine]
block of RhTx2 activation of TRPV1 (in words) [5]: cannot be blocked | mode of inhibition vs capsaicin, literature (in words) ([1]; ref Cao et al., 2013, Yang et al., 2015): competitive inhibitor

— paper PMC7388746 (Toxicon : official journal of the International Society on …, 2020)
